Laboratory results: ChEMBL document CHEMBL4428043, “Fragment-Based Discovery of Dual JC Virus and BK Virus Helicase Inhibitors” (J Med Chem, 2016)

Columns and labels:
Large T antigen = target: T1, Large T antigen (JC polyomavirus, UniProt P03072); assay: Inhibition of helicase activity of JC polyomavirus LTAg (E264 to D628 residues) expressed in Escherichia coli using Cy5/BHQ3 dsDNA pre-incubated for 20 mins and measured after 120 to 180 mins by fluorescence based assay
T1 sequence (P03072 whole entry): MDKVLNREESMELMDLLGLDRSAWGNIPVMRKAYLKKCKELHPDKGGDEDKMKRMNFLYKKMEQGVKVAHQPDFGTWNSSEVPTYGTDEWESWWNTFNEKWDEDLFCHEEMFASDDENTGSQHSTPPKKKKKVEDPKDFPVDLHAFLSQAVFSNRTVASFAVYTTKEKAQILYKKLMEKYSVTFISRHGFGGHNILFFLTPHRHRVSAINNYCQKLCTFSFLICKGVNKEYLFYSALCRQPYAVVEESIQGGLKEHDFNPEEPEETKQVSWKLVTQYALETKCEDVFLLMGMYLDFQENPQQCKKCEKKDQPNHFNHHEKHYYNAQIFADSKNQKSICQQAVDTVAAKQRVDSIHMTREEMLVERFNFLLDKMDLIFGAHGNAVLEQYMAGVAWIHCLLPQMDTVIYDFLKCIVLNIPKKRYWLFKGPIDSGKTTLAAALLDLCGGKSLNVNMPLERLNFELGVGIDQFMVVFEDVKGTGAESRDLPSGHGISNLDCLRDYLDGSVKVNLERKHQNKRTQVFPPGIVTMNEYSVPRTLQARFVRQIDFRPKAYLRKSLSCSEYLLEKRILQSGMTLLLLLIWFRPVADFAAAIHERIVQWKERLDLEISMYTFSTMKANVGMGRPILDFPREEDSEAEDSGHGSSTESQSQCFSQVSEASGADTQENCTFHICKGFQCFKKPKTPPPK

[1] = Inhibition of helicase activity of BK polyomavirus LTAg (E265 to D629 residues) expressed in Escherichia coli using Cy5/BHQ3 dsDNA pre-incubated for 20 mins and measured after 120 to 180 mins by fluorescence based assay; set-up: species or system Betapolyomavirus hominis
JC polyomavirus = assay: Antiviral activity against JC polyomavirus infected in […] G144 […] cells assessed as reduction in late viral protein and viral capsid protein VP1 incubated for 72 hrs by branched DNA assay; type: functional, organism-based
How it was run: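 G144 […] cells plated on poly-ornithine (0.005%)/laminin (10 µg/ml)-coated flasks, infected with MAD4 JCV at MOI = 1 TCID₅₀ for 24 hr, then replated at 5,000 cells/well in differentiation medium. Compounds added in DMSO (0.5% final) for 72 hr. Lysates denatured with NaOH at 52°C for 30 min; VP1 DNA measured by bDNA capture probes. EC50 from four-parameter curve fit.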

[2] = Cytotoxicity against […] G144 […] cells; type: cell-based

SMILES | IC50 (Large T antigen) | IC50 [1] | EC50 (JC polyomavirus) | CC50 [2]
COc1cccc(OC)c1-c1nn2cnnc2s1 | > 80 µM | > 80 µM | – | –
COc1ccccc1-c1nc2cc(N)ncc2s1 | 4.3 µM | 8.7 µM | – | –
c1cc2c(c(-c3nn4cnnc4s3)c1)OCCC2 | 15.5 µM | 24 µM | – | –
c1ccc(-c2nc3ccncc3s2)c(OCCC2CCOCC2)c1 | 9.6 µM | 11 µM | 7.7 µM | > 50 µM
c1ccc(Oc2ccccc2-c2nc3ccncc3s2)cc1 | 10.5 µM | 10.2 µM | 36 µM | > 50 µM
c1ccc(-c2nn3cnnc3s2)c(OCCC2CCOCC2)c1 | 5.8 µM | 8.4 µM | 15 µM | > 50 µM
c1cc2c(c(-c3nn4cnnc4s3)c1)OCC2 | 13.5 µM | 21 µM | > 16 µM | > 50 µM
CC(=O)Nc1ccc(Oc2ncccc2-c2nc3ccncc3s2)cc1 | 0.6 µM | – | 40 µM | > 50 µM
Oc1ccccc1-c1nn2cnnc2s1 | > 80 µM | > 80 µM | – | –
COc1ccccc1-c1nn2cnnc2s1 | 19.4 µM | 29 µM | > 60 µM | > 80 µM
COc1ccc(-c2nn3cnnc3s2)c(OC)c1 | 18 µM | 24 µM | – | –
CN(C)c1ccccc1-c1nn2cnnc2s1 | > 80 µM | > 80 µM | – | –
c1cc2c(c(-c3nc4ccncc4s3)c1)OCC2 | 8.7 µM | 15 µM | 0.26 µM | > 50 µM
c1ccc(-c2nn3cnnc3s2)c(OCC2CCOCC2)c1 | 6.3 µM | 17 µM | – | –
CCOc1ccccc1-c1nc2ccncc2s1 | 9.1 µM | 8 µM | 7.4 µM | > 50 µM
c1ccc(Oc2ccccc2-c2nn3cnnc3s2)cc1 | 4.9 µM | 3.7 µM | 34 µM | > 50 µM
c1ccc(Oc2ncccc2-c2nc3ccncc3s2)cc1 | 1.4 µM | 1.3 µM | 3.8 µM | > 50 µM
c1ccc(Oc2ccncc2-c2nn3cnnc3s2)cc1 | 5.5 µM | 7.3 µM | – | –

SMILES | IC50 (Large T antigen) | IC50 [1] | EC50 (JC polyomavirus) | CC50 [2]
CC(=O)Nc1ccc(Oc2ccccc2-c2nc3ccncc3s2)cc1 | 0.9 µM | 1.6 µM | 48 µM | > 50 µM
c1ccc(-c2nn3cnnc3s2)c(OCCN2CCOCC2)c1 | 52 µM | 73 µM | – | –
COc1ccccc1-c1nc2ccncc2s1 | 5 µM | 10.7 µM | 1.5 µM | > 50 µM
Cc1ccccc1-c1nn2cnnc2s1 | > 80 µM | > 80 µM | – | –
N#CCCCOc1ccccc1-c1nn2cnnc2s1 | 25 µM | 42 µM | – | –
COCCOc1ccccc1-c1nn2cnnc2s1 | 28.5 µM | 63 µM | – | –
CCOc1ccccc1-c1nn2cnnc2s1 | 18 µM | – | 44 µM | > 65 µM
COc1ccccc1Cc1nn2cnnc2s1 | > 80 µM | > 80 µM | – | –
COc1cccc(-c2nn3cnnc3s2)c1OC | 62 µM | > 80 µM | – | –
Nc1ccccc1-c1nn2cnnc2s1 | > 80 µM | > 80 µM | – | –
c1ccc(Oc2ncccc2-c2nn3cnnc3s2)cc1 | 8.8 µM | 11 µM | 76 µM | > 50 µM
CNc1cc2nc(-c3ccccc3OC)sc2cn1 | > 80 µM | > 80 µM | – | –
CCOc1ccccc1-c1nc2cnccc2s1 | > 80 µM | > 80 µM | – | –
c1ccc(Oc2ncncc2-c2nn3cnnc3s2)cc1 | > 80 µM | > 80 µM | – | –
COc1ccccc1-c1nc2ccnc(N)c2s1 | > 80 µM | > 80 µM | – | –
c1ccc(C2CC2)c(-c2nn3cnnc3s2)c1 | > 80 µM | > 80 µM | – | –
Oc1ccccc1-c1nc2ccncc2s1 | 37 µM | 53 µM | – | –
